Compound activity from PubChem BioAssay.
Hits are enriched below; roughly 2.8% of the tested compounds scored in any of these assays.
Mcl1-Noxa inh: Mcl-1/Noxa interaction inhibition. TR-FRET Mcl-1/Noxa peptide binding, 2 h. inhibition, % at 21.7 µM. actives 1.5% (n = 220,000);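 active means compounds that cut the protein-peptide binding signal by more than 50% relative to plate controls in a single-dose test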;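 further: His-tagged Mcl-1 with rhodamine Noxa BH3 peptide and terbium anti-His antibody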
Target sequence (Q07820 whole entry, looked up): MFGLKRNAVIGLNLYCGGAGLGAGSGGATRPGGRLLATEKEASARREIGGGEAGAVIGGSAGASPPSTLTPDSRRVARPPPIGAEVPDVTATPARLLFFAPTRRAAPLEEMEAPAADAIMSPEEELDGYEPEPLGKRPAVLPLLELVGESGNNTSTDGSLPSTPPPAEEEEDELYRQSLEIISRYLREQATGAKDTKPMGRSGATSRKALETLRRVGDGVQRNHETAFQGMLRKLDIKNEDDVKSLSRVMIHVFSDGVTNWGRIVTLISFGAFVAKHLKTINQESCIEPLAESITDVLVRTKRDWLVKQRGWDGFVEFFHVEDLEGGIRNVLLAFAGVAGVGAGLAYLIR
Mcl1-Bid inh: disrupts binding of human Mcl-1 to Bid peptide. Q07820. TR-FRET Mcl-1/Bid-Dy647 peptide binding, 1536-well. inhibition, % at 21.7 µM. actives 0.97% (n = 220,000);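 active means compounds that cut the binding signal by more than half at the single screening dose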;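 further: His-tagged Mcl-1 with europium anti-His antibody binding Bid BH3 peptide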
Arbovirus inh: antivirals against arbovirus infection | arbovirus infection cell-based antiviral screen | inhibition, % at 10 µM | actives 0.37% (n = 200,000) | AID 1251; in the data active means inhibition above about 30%
m-calpain inh: inhibitors of pig calpain II; actives 0.37% (n = 220,000); purified calpain II, fluorogenic peptide substrate, 30 min; inhibition, % at 16 µM;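 active means inhibition above about 50%, limit read from the data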
Mcl-1 Bim block: inhibitors of Bim-Mcl-1 interaction, human; Q07820; Bead-based flow cytometry, Bim peptide-Mcl-1 binding; inhibition, % at 10 µM; actives 0.1% (n = 190,000); AID 1009; in the data active means inhibition above about 40%
Biofilm kill mix: mixtures killing C. albicans biofilm; C. albicans biofilm persisters + clotrimazole, fluorescence viability; primary screen in compound mixtures of four per well; inhibition, % at 7.6 µM; actives 0.02% (n = 120,000);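 active means inhibition above 30.3% in the primary screen of four-compound pools, then above 30% when the compound was retested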;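 further: compounds exposed to preformed 24 h biofilms for 48 h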
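Test system: C. albicans biofilms. Buffer or medium: RPMI/MOPS medium, pH 7.0. Timing: 48 h compound exposure at 37 °C. Technique: Alamar Blue fluorescence. Evaluation: percent inhibition of biofilm viability.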
Hits are given with their value; 0 = inactive; - = no result shown.

SMILES	Mcl1-Noxa inh	Mcl1-Bid inh	Arbovirus inh	m-calpain inh	Mcl-1 Bim block	Biofilm kill mix
Cc1ccc(/C=C2\C(=O)Nc3ccccc32)o1	62	0	0	0	0	0
COc1cccc(/C=N/NC(=O)CC(=O)NCCc2ccccc2)c1OC	0	0	0	0	0	0
O=C(COC(=O)CNS(=O)(=O)c1cccc(Br)c1)Nc1ccccc1Sc1ccccc1	0	0	0	0	0	0
CN(CCOc1ccc(NS(C)(=O)=O)cc1)CCc1ccc(NS(C)(=O)=O)cc1	0	84	0	0	0	-
CC(=O)c1ccc(OCC(C)Oc2ccc(C#N)cc2)cc1 (stereo not drawn)	0	0	-	0	-	0
COc1cc(NC(=O)C/C(C)=N/NC(=O)C(OC)c2ccccc2)c(OC)cc1Cl (stereo not drawn)	0	0	0	0	0	0
[O-][n+]1onc2c1CCC(=N/O)/C2=N\Nc1ccccc1	78	0	-	0	-	0
CCOc1cccc2sc(NN)nc12	0	0	38	0	0	0
CNc1ccc(Br)cc(C(=O)/C=C/c2ccc(OC)cc2)c1=O	63	0	0	0	0	0
CN(C)c1ccc(NC(=O)c2ccc3c(c2)nnn3C)cc1	61	0	0	0	0	0
CCOC(=O)C1(Cc2cccc(OC)c2)CCN(Cc2cccc(OC)c2O)CC1	0	0	33	0	0	0
COC(=O)c1sc(Nc2ccccc2)nc1C	0	0	0	0	0	-
O=C(CSc1nc2cc([N+](=O)[O-])ccc2n1-c1ccccc1)NCc1ccc2c(c1)OCO2	58	0	0	0	0	0
O=C(NC1=C(Nc2ccc(Cl)cc2)C(=O)c2ccccc2C1=O)c1ccccc1	61	0	0	0	0	0
CC(=O)c1cccc(CN2CCN(CC(C)C)C(CCO)C2)c1 (stereo not drawn)	0	0	0	0	0	0
COc1ccc(/C=C/C(=O)Nc2ccccc2C(=O)O)cc1	0	0	51	0	0	0
COc1cccc(/C=C(/C(=O)OCC(=O)NC2CCCC(C)C2C)c2ccccc2)c1 (stereo not drawn)	0	0	0	56	0	0
O=C(O)c1cc(-c2ccc(/C=N/Nc3ccc([N+](=O)[O-])cn3)o2)ccc1Cl	0	0	31	0	0	0
Cc1ccc(S(=O)(=O)NC(C)(C)CN2CCc3ccccc3C2)cc1	0	0	-	0	-	0
Cc1onc(-c2c(F)cccc2Cl)c1C(N)=S	0	0	0	0	0	0
O=C1CC2C(=O)NCCN2C(=NC(=O)c2ccccc2)N1 (stereo not drawn)	0	0	0	0	0	0
CCC(C)(C)n1nnnc1CN(Cc1ccc(Cl)cc1)Cc1ccco1	0	57	0	0	0	-
COc1cc(-c2nnc(-c3ccc(N4CCOCC4)cc3)o2)cc(OC)c1OC	-	-	48	-	0	-
Cc1ccc(S(=O)(=O)Nc2ccc(N=Nc3ccc(O)cc3)cc2)cc1	53	0	0	0	0	0
O=c1oc2ccccc2cc1-c1csc(NN=C2CCCCC2)n1	0	0	0	0	0	-
SMILES	Mcl1-Noxa inh	Mcl1-Bid inh	Arbovirus inh	m-calpain inh	Mcl-1 Bim block	Biofilm kill mix
O=C(c1ccccc1)c1ccc(OCC(O)CNC2CCCc3ccccc32)cc1 (stereo not drawn)	0	0	0	0	0	0
N#C/C(=C1\CCCN1)c1nc2ccccc2c(=O)[nH]1	0	0	0	0	0	-
COc1ccc(C(=O)CSc2nnc(CN3CCCC3)n2-c2ccc(F)cc2)c(OC)c1	53	0	0	0	0	0
Nc1ncnc2oc(-c3ccco3)c(-c3ccco3)c12	82.1	0	0	0	0	-
Nc1nc(N)c(N=Nc2ccc(S(N)(=O)=O)cc2)c(=O)[nH]1	0	0	-	0	-	0
O=C1ON=C(c2ccccc2)/C1=C/c1ccc(OS(=O)(=O)c2ccccc2)cc1	72	0	0	0	0	0
c1ccc(Cn2nnc3c(NCc4ccc5c(c4)OCO5)ncnc32)cc1	0	52	-	0	-	0
COc1cccc(-c2cnc(NCc3cc(Cl)ccc3O)n2C)c1	0	0	0	55	0	-
COc1ccc(-c2cn(-c3ccc(Cl)cc3)c3[n+]2CCCCC3)cc1	0	0	-	0	-	0
CCNc1ccc(Br)cc(C(=O)/C=C/c2ccc(Cl)cc2Cl)c1=O	96	0	0	0	0	0
O=C(CC1Sc2ccccc2NC1=O)OCc1cc(=O)oc2cc(O)ccc12 (stereo not drawn)	95	0	0	0	0	0
O=C(N/N=C/c1ccc2ncccc2c1)c1ccco1	52	0	0	0	0	0
